Source: ChEMBL document CHEMBL2029233, “Des-acyl ghrelin fragments and analogues promote survival of pancreatic β-cells and human pancreatic islets and prevent diabetes in streptozotocin-treated rats” (2012)
The source made the active and inactive calls. No cut-off for these calls is given here.

Tests used:
HIT-T15 [1] = assay: Antiapoptotic activity in hamster HIT-T15 cells assessed as reduction in IFN-gamma/TNFalpha/IL1beta-induced apoptosis at 1 nM after 24 hrs by Hoechst staining relative to control; type: functional, cell-based; settings: Mesocricetus auratus
Summary of the method: (§1)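 HIT-T15 cells serum-starved 24 h, then 24 h in serum-free medium with IFN-γ 100 ng/mL, TNF-α 200 ng/mL, IL-1β 10 ng/mL plus peptide. Cells pooled with floating cells, formaldehyde-fixed, ethanol-stored, stained with 10 μg/mL Hoechst 33258. Condensed/fragmented nuclei counted, 500 nuclei in duplicate, n = 3. Reported as percent apoptotic cells.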

Rattus norvegicus [2] = assay: Antidiabetic activity in neonatal Sprague-Dawley rat assessed as inhibition of STZ-induced decrease in pancreatic insulin level at 30 nmol/kg, […] measured after 70 days by RIA relative to control; type: functional, organism-based
HIT-T15 [3] = assay: Antiapoptotic activity in hamster HIT-T15 cells assessed as reduction in IFN-gamma/TNFalpha/IL1beta-induced apoptosis at 100 nM after 24 hrs by Hoechst staining relative to control; type: functional, cell-based; settings: Mesocricetus auratus; summary of the method: as §1
HIT-T15 [4] = assay: Cytoprotective activity in hamster HIT-T15 cells assessed as inhibition of serum starvation-induced cell death at 1 to 100 nM after 24 hrs by MTT assay relative to control; type: functional, cell-based; settings: Mesocricetus auratus
Summary of the method: (§2)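 Viability by MTT in HIT-T15 cells seeded at 5×10^3/well, serum-starved 24 h, then 24 h more in serum-free medium with peptide (1–100 nM). MTT 1 mg/mL ~1 h, DMSO solubilization, absorbance 570 nm. Expressed as percent of serum-free control. Mean ± SE, ≥3 experiments in quadruplicate.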

Rattus norvegicus [5] = assay: Antidiabetic activity in neonatal Sprague-Dawley rat assessed as inhibition of STZ-induced mortality at 30 nmol/kg, sc administered on day 2 post STZ-challenge measured on day 9 (reference value: 52%); type: functional; design: scale not given: the % may be the effect or the level left
HIT-T15 [6] = assay: Cytoprotective activity in hamster HIT-T15 cells assessed as inhibition of IFN-gamma/TNFalpha/IL1beta-induced cell death at 1 to 100 nM after 24 hrs by MTT assay relative to control; type: functional, cell-based; settings: Mesocricetus auratus
Summary of the method: (§3)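 HIT-T15 cells (5×10^3/well) serum-starved 24 h, then 24 h serum-free with IFN-γ 100 ng/mL, TNF-α 200 ng/mL, IL-1β 10 ng/mL plus peptide (1–100 nM). MTT 1 mg/mL ~1 h, formazan dissolved in DMSO, A570. Reported as percent of cytokine control. Mean ± SE of ≥3 experiments in quadruplicate.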

Pancreatic islet [7] = assay: Cytoprotective activity in human pancreatic islet cells assessed as inhibition of IFN-gamma/TNFalpha/IL1beta-induced cell death at 10 to 100 nM after 72 hrs by MTT assay relative to control; type: functional
Summary of the method: (§4)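 Human donor islets (>70% purity, 25/well) held 72 h in serum-free medium with peptide, alone or with IFN-γ/TNF-α/IL-1β at 5 ng/mL each. Viability by MTT (1 mg/mL ~1 h, DMSO, 570 nm). Mean ± SE of ≥3 experiments in quadruplicate.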

Rattus norvegicus [8] = assay: Antidiabetic activity in neonatal Sprague-Dawley rat assessed as inhibition of STZ-induced decrease in pancreatic insulin level at 100 nmol/kg, sc administered from day 2 to day 9 post STZ-challenge measured after 70 days by RIA by relative to control; type: functional, organism-based
Summary of the method: (§5)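 Neonatal rats given STZ 100 mg/kg ip in citrate buffer (pH 4.5) on day 1 of birth, then peptide 30 or 100 nmol/kg sc twice daily, days 2–8. Controls received citrate buffer. Killed at day 70. Glucose measured colorimetrically in nonfasted plasma. Plasma and pancreatic (80 mg) insulin measured by RIA. n = 11–21 per group.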

Rattus norvegicus [9] = assay: Antidiabetic activity in neonatal Sprague-Dawley rat assessed as inhibition of STZ-induced decrease in plasma insulin level at 30 nmol/kg, sc administered from day 2 to day 9 post STZ-challenge measured after 70 days by RIA relative to control; type: functional, organism-based; summary of the method: as §5
Rattus norvegicus [10] = assay: Antidiabetic activity in neonatal Sprague-Dawley rat assessed as decrease in STZ-induced plasma glucose level at 100 nmol/kg, sc administered from day 2 to day 9 post STZ-challenge measured after 70 days by colorimetry by relative to control; type: functional, organism-based; summary of the method: as §5
Rattus norvegicus [11] = assay: Antidiabetic activity in neonatal Sprague-Dawley rat assessed as decrease in STZ-induced plasma glucose level at 30 nmol/kg, sc administered from day 2 to day 9 post STZ-challenge measured after 70 days by colorimetry relative to control; type: functional, organism-based; summary of the method: as §5
EPC [12] = assay: Cytoprotective activity in human EPC assessed as decrease in H2O2-induced senescence associated beta-galactosidase positive cells at 10 uM after 24 hrs; type: functional
Summary of the method: (§6)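 EPCs given test peptides (1 μM or 10 μM) with or without H₂O₂ for 24 h. Cells then fixed in 2% paraformaldehyde for 3 min and stained 24 h at 37 °C with X-gal solution. SA-β-gal-positive cells counted out of 100 at 20× by three investigators.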

HIT-T15 [13] = assay: Cytoprotective activity in hamster HIT-T15 cells assessed as inhibition of serum starvation-induced cell death after 24 hrs by MTT assay relative to control; type: functional, cell-based; settings: Mesocricetus auratus; summary of the method: as §2
[14] = target: Ras-related C3 botulinum toxin substrate 1 (Homo sapiens) (UniProt P63000); assay: Inhibition of Rac1 activation
HIT-T15 [15] = assay: Cytoprotective activity in hamster HIT-T15 cells assessed as inhibition of IFN-gamma/TNFalpha/IL1beta-induced cell death after 24 hrs by MTT assay relative to control; type: functional, cell-based; settings: Mesocricetus auratus; summary of the method: as §3
Rattus norvegicus [16] = assay: Antidiabetic activity in neonatal Sprague-Dawley rat assessed as inhibition of STZ-induced mortality at 100 nmol/kg, sc administered on day 2 post STZ-challenge measured on day 9 (reference value: 52%); type: functional; design: scale not given: the % may be the effect or the level left
HIT-T15 [17] = assay: Antiapoptotic activity in hamster HIT-T15 cells assessed as reduction in IFN-gamma/TNFalpha/IL1beta-induced apoptosis at 10 nM after 24 hrs by Hoechst staining relative to control; type: functional, cell-based; settings: Mesocricetus auratus; summary of the method: as §1
Rattus norvegicus [18] = assay: Antidiabetic activity in neonatal Sprague-Dawley rat assessed as inhibition of STZ-induced decrease in plasma insulin level at 100 nmol/kg, […] post STZ-challenge measured after 70 days by RIA by relative to control; type: functional, organism-based
Pancreatic islet [19] = assay: Cytoprotective activity in human pancreatic islet cells assessed as inhibition of serum starvation-induced cell death at 10 to 100 nM after 72 hrs by MTT assay relative to control; type: functional; summary of the method: as §4
EPC [20] = assay: Cytoprotective activity in human EPC assessed as decrease in H2O2-induced ROS production after 2 hrs by DCF-DA flow cytometry assay; type: functional
Summary of the method: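 Human EPCs from peripheral blood mononuclear cells, cultured 21 days on collagen I in EGM-2. ROS measured by flow cytometry using DCF-DA (0.5 μM final) after 2 h of treatment. H₂O₂ 150 μM as positive control.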

Pancreatic islet [21] = assay: Cytoprotective activity in human pancreatic islet cells assessed as inhibition of serum starvation-induced cell death at 100 nM after 24 hrs by MTT assay relative to control; type: functional
Summary of the method: (§7)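 Human donor islets (purity >70%, 25/well) serum-starved 24 h, then 24 h serum-free with peptide (1–100 nM), alone or with IFN-γ 100 ng/mL, TNF-α 200 ng/mL, IL-1β 10 ng/mL. MTT 1 mg/mL ~1 h, DMSO, A570. Percent of serum-free or cytokine control. ≥3 experiments in quadruplicate.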

EPC [22] = assay: Cytoprotective activity in human EPC assessed as decrease in H2O2-induced senescence associated beta-galactosidase positive cells at 1 uM after 24 hrs; type: functional; summary of the method: as §6
Pancreatic islet [23] = assay: Cytoprotective activity in human pancreatic islet cells assessed as inhibition of IFN-gamma/TNFalpha/IL1beta-induced cell death at 10 nM after 24 hrs by MTT assay relative to control; type: functional; summary of the method: as §7
Pancreatic islet [24] = assay: Cytoprotective activity in human pancreatic islet cells assessed as inhibition of IFN-gamma/TNFalpha/IL1beta-induced cell death at 100 nM after 24 hrs by MTT assay relative to control; type: functional; summary of the method: as §7
Pancreatic islet [25] = assay: Cytoprotective activity in human pancreatic islet cells assessed as inhibition of serum starvation-induced cell death at 10 nM after 24 hrs by MTT assay relative to control; type: functional; summary of the method: as §7
Pancreatic islet [26] = assay: Cytoprotective activity in human pancreatic islet cells assessed as inhibition of serum starvation-induced cell death at 1 nM after 24 hrs by MTT assay relative to control; type: functional; summary of the method: as §7
Pancreatic islet [27] = assay: Cytoprotective activity in human pancreatic islet cells assessed as inhibition of IFN-gamma/TNFalpha/IL1beta-induced cell death at 1 nM after 24 hrs by MTT assay relative to control; type: functional; summary of the method: as §7

Compound | Activity (HIT-T15 [1]) | Activity (Rattus norvegicus [2]) | Activity (HIT-T15 [3]) | Activity (HIT-T15 [4]) | Activity (Rattus norvegicus [5]) [%] | Activity (HIT-T15 [6]) | Activity (Pancreatic islet [7]) | Activity (Rattus norvegicus [9]) | Activity (Rattus norvegicus [11]) | Activity (HIT-T15 [13]) | Activity (HIT-T15 [15]) | Activity (HIT-T15 [17]) | Activity (Pancreatic islet [19]) | Activity (EPC [20]) | Activity (Pancreatic islet [21]) | Activity (Pancreatic islet [23]) | Activity (Pancreatic islet [24]) | Activity (Pancreatic islet [25]) | Activity (Pancreatic islet [26]) | Activity (Pancreatic islet [27]) | other results
CC(C)[C@H](NC(=O)[C@H](CCCNC(=N)N)NC(=O)[C@H](CCC(N)=O)NC(=O)[C@H](Cc1cnc[nH]1)NC(=O)[C@H](CCC(=O)O)NC(=O)[C@@H]1CCCN1C(=O)[C@@H](N)CO)C(=O)N[C@@H](CCC(N)=O)C(N)=O | Active | Active | Active | Active | 71 | Active | Active | Active | Active | Dose-dependent effect | Dose-dependent effect | Active | Active | Active |  |  |  |  |  |  | Activity (Rattus norvegicus [8]): Active; Activity (Rattus norvegicus [10]): Active; Activity (EPC [12]): Active; inhibition [14]: Active; Activity (Rattus norvegicus [16]): 89%; Activity (Rattus norvegicus [18]): Active
CC(C)C[C@H](NC(=O)[C@H](CCCCN)NC(=O)[C@H](C)NC(=O)[C@@H]1CCCN1C(=O)[C@@H]1CCCN1C(=O)[C@H](CCCCN)NC(=O)[C@H](CCCCN)NC(=O)[C@H](CO)NC(=O)[C@H](CCC(=O)O)NC(=O)[C@H](CCCCN)NC(=O)[C@H](CCCNC(=N)N)NC(=O)[C@H](CCC(N)=O)NC(=O)[C@H](CCC(N)=O)NC(=O)[C@@H](NC(=O)[C@H](CCCNC(=N)N)NC(=O)[C@H](CCC(N)=O)NC(=O)[C@H](Cc1cnc[nH]1)NC(=O)[C@H](CCC(=O)O)NC(=O)[C@@H]1CCCN1C(=O)[C@H](CO)NC(=O)[C@H](CC(C)C)NC(=O)[C@H](Cc1ccccc1)NC(=O)[C@H](CO)NC(=O)[C@H](CO)NC(=O)CN)C(C)C)C(=O)N[C@@H](CCC(N)=O)C(=O)N1CCC[C@H]1C(=O)N[C@@H](CCCNC(=N)N)C(=O)O | Active | Active | Active | Active | 72 | Active | Active | Active | Active | Dose-dependent effect | Dose-dependent effect | Active | Active | Active | Active | Active | Active | Active | inactive | Active | Activity (EPC [22]): Active
H-GSSFLSPEHQRVQQ-NH2 |  |  |  | Active |  | Active |  |  |  |  |  |  |  |  | Active | inactive | Active | Active |  | inactive | 
H-SPEHQRVA-NH2 |  |  |  | Active |  | Active |  |  |  |  |  |  |  |  |  |  |  |  |  |  | 
H-GSSFL-NH2 |  |  |  | inactive |  | inactive |  |  |  |  |  |  |  |  | inactive | inactive | inactive | inactive | inactive | inactive | 
H-EHQRVQ-NH2 |  |  | Active |  |  | Active |  |  |  |  |  | Active |  |  |  |  |  |  |  |  | 
